The target in this assay is T1, His6-Te2FT (Thermosynechococcus vestitus, UniProt Q8DK72).
T1 sequence (Q8DK72 1-293): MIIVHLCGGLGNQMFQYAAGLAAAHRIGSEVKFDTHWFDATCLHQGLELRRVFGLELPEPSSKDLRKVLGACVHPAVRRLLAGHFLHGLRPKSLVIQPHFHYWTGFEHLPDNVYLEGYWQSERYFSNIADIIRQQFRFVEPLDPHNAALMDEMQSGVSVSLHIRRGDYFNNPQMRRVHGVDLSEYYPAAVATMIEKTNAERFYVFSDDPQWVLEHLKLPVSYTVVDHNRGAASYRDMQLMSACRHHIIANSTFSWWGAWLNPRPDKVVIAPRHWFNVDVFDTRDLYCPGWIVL
As to the kind of experiment: HPLC-based fucosyltransferase kinetics. The conditions noted are these: α1–2-fucosyltransferase activity; acceptor; donor GDP-fucose. Format: biochemical. The gist of the method:
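Enzyme is N-His6-tagged Te2FT from the pET15b vector, expressed in E. coli at 16 °C for 20 h with shaking at 120 rpm. It was purified on a Ni2+ column and quantified by bicinchoninic acid assay. Apparent kinetic parameters (kcat, KM, kcat/KM) were determined for α1–2-fucosyltransferase activity. The acceptor was Galβ1–3GlcNAcβ2AA and the donor was GDP-fucose.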

As a reminder, the Km is the substrate concentration at which the rate is half of its maximum.

Galβ1–3GlcNAcβ2AA: the Km came out at 790 ± 110 µM.

(Values after publication PMC4775349 (Chemical communications (Cambridge, England), 2016).)
